# Arrestin-AP2 inh – inhibitors of human beta-arrestin and AP2 interaction. FITC-arrestin peptide / GST-AP2 beads, flow cytometry; AP2 beta2 appendage carries R879A mutation. inhibition, % at 10 µM. 340,000 tested, 0.31% active. AID 504490;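 active = inhibition above a set limit, near 3 SD of compounds lacking own fluorescence, cut at about 54% in these data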;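 also: plate controls were DMSO wells for no effect and 5 µM unlabelled arrestin peptide for full effect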
#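 Assay system: GST-AP2 R879A bound to glutathione beads, E. coli-expressed; Medium: PBS with 0.05% Tween 20 and 0.1% BSA; Also added: fluorescein-tagged arrestin peptide at 50 nM final; Timing: 12 min plus 1 h, RT; Measured by: flow cytometry, FL1 (488/535 nm); Evaluation: percent drop in bead-associated FITC signal.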
# DDE Tn7 FP inh – DD(E)-Tn7 binding inhibition, primary FP screen | P02675 | FP displacement of FITC-Tn7 peptide from fibrin DD(E); 0% = median of compound wells per plate | inhibition, % at 8.3 µM | 370,000 tested, 0.13% active | AID 720508;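 active = inhibition above the mean of compounds falling within the control limits plus 3 SD of them, cut at about 14% in these data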;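 also: 0% = plate median of compound wells and 100% = 10 µM Aha-Tn7 peptide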
#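 Test system – human fibrin DD(E) · Times – 10 min preincubation, 3 h with tracer, room temperature · Detection – fluorescence polarization of the labelled Tn7 tracer · Measure – percent inhibition normalized to high-control wells · Benchmarks – high control wells with 10 µM unlabelled Aha-Tn7 peptide (full inhibition) · Repeats – singlicate testing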
# CAL PDZ FP-1 – inhibitors of human CAL PDZ peptide binding | AID 504414 | 330,000 tested, 0.02% active | Q9HD26 | inhibition, % at 20 µM | purified CAL PDZ, TMR-peptide fluorescence polarization, 1 h;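 active = highest replicate inhibition of at least 40%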;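 also: plate controls were DMSO neutral control wells for no effect and unlabeled competitor peptide control wells for full effect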
#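 Test system: tagged CAL PDZ domain / Buffer or medium: sodium phosphate/NaCl buffer pH 7.4 with TCEP, IgG, Thesit / Reagent: TMR-labelled reporter peptide T*-PRC34 bound in PDZ groove / Compound dosing: single point, 20 µM / Schedule: 1 h incubation at room temperature before polarization reading / Technique: fluorescence polarization (mP) / Benchmarks: unlabelled peptide, DMSO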
# CAL PDZ FP-2 – blocks peptide binding to the human CAL PDZ domain; Q9HD26; purified CAL PDZ, TMR-peptide fluorescence polarization, 1 h; inhibition, % at 24.9 µM; 300,000 tested, 0.92% active;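 active = mean inhibition of at least 30% with at least half of replicates also reaching 30%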;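 also: 0% = DMSO neutral control and 100% = excess unlabeled competitor peptide PRC23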
# DDE Tn6 FP inh – disrupts Tn6 cyclic peptide binding to fibrin D-Dimer-E complex; P02675; Fibrin DD(E) TRITC-Tn6 fluorescence polarization displacement; inhibition, % at 8.3 µM; 370,000 tested, 0.21% active;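 active = inhibition above a per-campaign cutoff: mean of compounds within control limits plus 3 SD, cut at about 15% in these data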;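 also: 0% = median of all compound wells on the plate and 100% = blocking peptide control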
# Arr AP2 CP1 – blocks beta-arrestin peptide binding to human AP2 | shares compounds with Arrestin-AP2 inh | GST-AP2 beads, FITC arrestin peptide binding, flow cytometry; GST-fused beta2-adaptin appendage, R879A mutant | inhibition, % at 10 µM | 1,300 tested, 2% active | AID 504908;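 active = inhibition above a set limit, roughly 3 SD of non-fluorescent compound noise, cut at about 38% in these data; inactive = inhibition at or below that limit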;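 also: loss of bead fluorescence from 50 nM FITC arrestin peptide bound to appendage; 0% = negative control wells and 100% = excess unlabelled arrestin peptide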
# Target sequence (P63010 whole entry, looked up, the tested form may be a part, one chain of several): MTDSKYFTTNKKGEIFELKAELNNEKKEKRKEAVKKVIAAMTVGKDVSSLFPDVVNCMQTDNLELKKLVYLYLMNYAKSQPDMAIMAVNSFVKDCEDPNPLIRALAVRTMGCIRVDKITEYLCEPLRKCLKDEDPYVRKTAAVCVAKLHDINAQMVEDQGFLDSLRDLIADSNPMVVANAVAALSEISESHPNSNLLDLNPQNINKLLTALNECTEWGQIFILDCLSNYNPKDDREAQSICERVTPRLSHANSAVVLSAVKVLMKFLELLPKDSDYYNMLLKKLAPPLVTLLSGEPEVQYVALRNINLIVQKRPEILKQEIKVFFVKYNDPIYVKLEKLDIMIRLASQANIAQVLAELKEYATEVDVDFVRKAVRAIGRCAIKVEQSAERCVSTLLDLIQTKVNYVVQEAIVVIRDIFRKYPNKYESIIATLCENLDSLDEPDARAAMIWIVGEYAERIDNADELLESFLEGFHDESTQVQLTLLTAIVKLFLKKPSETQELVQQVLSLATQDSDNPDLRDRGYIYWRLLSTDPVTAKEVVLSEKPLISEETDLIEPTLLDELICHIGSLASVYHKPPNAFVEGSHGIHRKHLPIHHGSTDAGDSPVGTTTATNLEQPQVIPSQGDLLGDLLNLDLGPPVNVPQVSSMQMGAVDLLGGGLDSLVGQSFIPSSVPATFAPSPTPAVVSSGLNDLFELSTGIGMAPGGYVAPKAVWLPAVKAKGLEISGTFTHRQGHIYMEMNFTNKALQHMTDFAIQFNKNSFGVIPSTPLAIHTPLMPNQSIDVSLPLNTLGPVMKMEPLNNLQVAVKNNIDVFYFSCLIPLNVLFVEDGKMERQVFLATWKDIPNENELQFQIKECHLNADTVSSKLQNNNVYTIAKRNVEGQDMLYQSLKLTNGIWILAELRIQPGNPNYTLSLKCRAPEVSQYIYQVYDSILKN
# GST GSH counter – counter-screen for beta-arrestin AP2 inhibitors: GST-GSH bead binding | shares compounds with Arrestin-AP2 inh | GST-fluorescein binding to GSH beads, fluorescence | inhibition, % at 10 µM | 1,300 tested, 2% active;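 active = inhibition above 50%, about 3 SD of the inhibition seen with non-fluorescent compounds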;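 also: fluorescein maleimide labelled GST captured on 4 micron glutathione beads; higher means more loss of bead fluorescence from quenching or blocked binding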
# Active calls of the source: *; / = no result shown. Sampled rows, rich in hits. Any-hit rate of the full collection: about 1.4%.
SMILES,Arrestin-AP2 inh,DDE Tn7 FP inh,CAL PDZ FP-1,CAL PDZ FP-2,DDE Tn6 FP inh,Arr AP2 CP1,GST GSH counter
Cc1cccc(NC(=O)c2cccc(S(=O)(=O)Nc3ccccc3C(=O)O)c2)c1,57.6*,-2.6,/,-4.2,3.1,-7.9,-7.3
COc1ccc(-c2cc(C(=O)Nc3c(C)n(C)n(-c4ccccc4)c3=O)c3ccccc3n2)cc1OC,56.5*,-5.3,-2.5,-3.3,1.8,-9.7,-2.9
CC1(C)CC2(CCO1)N1CC3(C)CN2CC(C)(C1)C3=O (stereo not given),83.8*,6.2,-0.3,-0.2,0.1,-1.3,-2.8
COC(=O)[C@]12C[C@H](CC(=O)NCCc3ccccc3OC)C(=O)N(Cc3ccc4c(c3)OCO4)C1=C[C@H](C(C)(C)C)O[C@@H]2C,/,9.9,/,/,0.1,/,/
CCOC(=O)[C@]12CCCCC/C=C\1N(CCc1ccc(Cl)cc1)C(=O)[C@H]2CC(=O)NCCC(C)C,/,-3.6,/,/,2.6,/,/
Cc1ccc(-n2c(SC/C=C/c3ccccc3)nnc2-c2cccs2)cc1,/,5.5,/,/,-3.0,/,/
CC(C(=O)N1CCN(Cc2ccccc2)CC1)c1ccc([N+](=O)[O-])cc1 (stereo not given),3.2,2.5,-0.8,-3.8,-5.7,/,/
CNC(=O)CCc1nc(-c2ccc(C(C)C)cc2)no1,/,-2.0,/,/,10.8,/,/
O=C(NCc1ccco1)C1CC(=O)N(c2ccc(Cl)cc2)C1 (stereo not given),57.5*,3.5,-2.9,-4.4,3.5,11.2,-4.9
CNC(=S)N1CCN(c2c(F)cc3c(=O)c(C(=O)O)cn(C4CC4)c3c2OC)CC1C (stereo not given),68.2*,0.9,-0.5,-4.5,7.9,-3.0,-9.5
Cc1ccc(Cn2nnc3c2-c2cc(F)ccc2S(=O)(=O)N(C(C)(C)C)C3)cc1,/,-10.8,/,/,-3.2,/,/
Oc1ccc(/C=N/Nc2nc(N3CCCC3)nc(N3CCCC3)n2)cc1O,57.8*,-1.4,-0.3,7.0,-2.2,-2.1,4.1
CSc1ccc(C(=O)C2CCCN(C(=O)c3nn(C)c(=O)c4ccccc34)C2)cc1 (stereo not given),57.9*,-4.3,-0.3,-0.1,-10.7,4.8,-3.7
CN(C)S(=O)(=O)c1ccc(N2CCCC2)c(C(=O)NNC(=O)c2ccccc2)c1,63.6*,3.1,-0.6,/,-1.4,-0.4,4.0
Cc1ccc(OCCC(=O)Nc2ccc3c(c2)OCO3)cc1,7.3,3.4,0.4,0.7,4.9,1.3,-6.4
COc1cccc(C(=O)Nc2ccc(NC(=O)c3ccco3)c(Cl)c2)c1,55.7*,-6.2,0.5,2.1,3.4,1.2,-6.0
Cc1cc(NC(=O)/C=C/c2ccccc2Cl)n(-c2nc3ccccc3[nH]2)n1,100.6*,2.5,-1.7,2.0,-8.6,-3.9,-5.4
COCC(C)n1c(SCC(=O)NC(=O)Nc2ccc3c(c2)OCCO3)nc2ccccc2c1=O (stereo not given),55.5*,-6.5,0.6,4.3,-7.6,8.2,-11.2
CCOc1ccc(OCCC(=O)Nc2ccc3c(c2)OCO3)cc1,3.4,-4.8,-2.0,0.4,8.1,-0.6,-2.7
CCOC(=O)C1=C(COC(=O)Cc2ccc(Br)cc2)NC(=O)NC1C (stereo not given),3.0,-7.9,-0.4,/,0.8,12.3,-5.5
O=C(c1ccc(S(=O)(=O)NCc2ccco2)cc1)N1CCN(Cc2ccccc2)CC1,59.2*,-2.6,0.3,4.1,6.4,4.1,-5.7
Cc1cc(O)ccc1Nc1cc(-c2cccc(N(C)C)c2)ncn1,/,2.1,/,/,-0.9,/,/
COc1ccc(NS(=O)(=O)c2cccc(C(=O)NCC3(N4CCOCC4)CCCCC3)c2)cc1,-9.4,6.2,-1.3,-6.8,-3.6,9.1,-5.6
Cc1ccc(CN2C(=O)CCC2C(=O)NCCN2CCOCC2)cc1 (stereo not given),6.0,-1.8,-2.7,-4.6,-1.1,-9.7,-4.5
Cc1cccc(C)c1NC(=O)Cn1nnc(-c2ccncc2)n1,/,5.7,/,/,9.5,/,/
SMILES,Arrestin-AP2 inh,DDE Tn7 FP inh,CAL PDZ FP-1,CAL PDZ FP-2,DDE Tn6 FP inh,Arr AP2 CP1,GST GSH counter
CN(Cc1nccs1)C(=O)C1CCC(=O)N(CCCc2ccccc2)C1 (stereo not given),57.2*,6.3,-0.9,/,-4.8,-2.9,-1.9
Oc1c(C=C2N=c3ccccc3=N2)sc(=S)n1C1CCCC1,110.3*,-1.1,0.0,0.7,-5.0,-1.9,-0.7
O=C(NCCCN1CCN(c2cccc(Cl)c2)CC1)C1CCC(=O)N1Cc1ccccc1Cl (stereo not given),4.4,-3.2,-0.6,-0.6,-1.5,5.8,-10.6
O=C1CC(c2cccc(Cl)c2)Cc2nc(N3CCN(c4ccccc4)CC3)ncc21 (stereo not given),6.4,0.3,-2.3,4.3,2.6,/,/
O=C(CC1Nc2ccccc2NC1=O)NC1CCCCC1 (stereo not given),5.7,0.0,-0.5,0.0,-0.1,/,/
CC(C)(C)NC(=O)C(c1cccnc1)N(C(=O)c1cccs1)c1ccc(C(C)(C)C)cc1 (stereo not given),/,4.4,/,/,7.7,/,/
COCCn1c(SCC(=O)NCc2ccc3c(c2)OCO3)nnc1C(C)C,26.6,-0.7,-3.0,3.4,-1.8,/,/
CN1Cc2nnn(Cc3ccccc3)c2-c2cc(N3CCCCC3)ccc2S1(=O)=O,/,-9.8,/,/,-2.6,/,/
O=C1[C@H]2[C@H](C=CC[C@H]2C(=O)N2CCOCC2)CCN1Cc1ccc(Cl)c(Cl)c1,/,1.9,/,/,-0.5,/,/
COC(=O)CSc1nc(SCc2ccc(C)cc2)nc2c1CCCC2,99.4*,-2.5,-1.1,-1.6,2.4,-7.2,6.3
c1cc(-c2ccsc2)n2ccnc2c1,/,1.9,/,/,-7.9,/,/
CC(Oc1ccc2ccc(=O)oc2c1)C(=O)NCCCn1ccnc1 (stereo not given),1.7,-0.2,-1.0,-0.2,8.6,/,/
CCOC(=O)C1=C(COC(=O)COc2ccccc2OCC)NC(=O)NC1C (stereo not given),-3.7,3.0,-0.4,-4.2,1.9,-0.8,-10.9
COc1ccc(CN2CCN(C(=O)c3ccc(S(=O)(=O)NCc4ccco4)cc3)CC2)cc1,27.4,-1.0,-1.7,0.1,2.0,3.1,-9.7
Cc1nc2c(C)cccn2c(=O)c1NC(=O)c1cccs1,65.7*,-3.7,-1.8,10.3,10.9,5.9,4.7
Cc1ccc(CNC(=O)CCS(=O)(=O)c2cc3c(cc2Br)CCN3C(=O)C2CC2)o1,/,-0.9,/,/,4.9,/,/
